Calls of active or inactive are those of the source. The calls are words filed in the database; no cut-off is given here.

The term IC50 denotes the midpoint of a concentration-inhibition curve.

Data set [1] can be described thus: Toxicity in axolotl embryo at 1 uM after 7 days by tail regeneration assay. The settings on record: ambystoma mexicanum, 168 h, time 7 day. The essentials: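 Stage 42 embryos manually hatched, anaesthetised with benzocaine, given 2 mm tail amputations, then reared with or without test agent in artificial pond water at 18–19 °C for 7 days postamputation. Imaged at 0 and 7 DPA. Agents dissolved in DMSO, 0.1% final DMSO. Vehicle served as negative control, geldanamycin as positive control.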

The test system of data set [2] is PC-3. Description: Cytotoxicity against human PC3 cells assessed as reduction in cell viability after 72 hrs by resazurin dye based fluorescence analysis. To be noted: PC-3, 72 h. It is filed as functional. The procedure, abridged:
(§1)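 A549 (non-small-cell lung) and PC3 (prostate) human cancer cells from ATCC. Viability was read after 72 h, in triplicate. Runs were either a single 80 μM concentration or a dose-response. Actinomycin D served as the positive control.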

For data set [3], the system named is A549. The data set can be described thus: Cytotoxicity against human A549 cells assessed as reduction in cell viability after 72 hrs by resazurin dye based fluorescence analysis. The settings on record: A549, 72 h. The class given is functional. The essentials:
as §1
A general note: Alamar Blue is a resazurin reagent that responds to reducing activity.

Data set [4] deals with Eukaryotic translation initiation factor 4E-binding protein 1 (Homo sapiens) (UniProt Q13541). Description: Inhibition of 4E-BP1 phosphorylation in human HCT116 cells at 2 uM after 6 hrs by Western blot analysis. The class given is cell-based. To be noted: HCT-116. The essentials:
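HCT116 cells were treated 6 h with 2 μM compound or with DMSO as negative control. Lysate was run on SDS-PAGE, blotted to PVDF and probed for phospho-4E-BP1 (Thr37/46, Ser65, Thr70), with chemiluminescent detection.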
Background: A western blot detects proteins with antibodies after separation by electrophoresis.

The subject of data set [5] is Mycolicibacterium aurum. The data set can be described thus: Antibacterial activity against Mycobacterium aurum ATCC 23366 at <= 133 uM incubated for 16 hrs. It is filed as functional, organism-based. The settings on record: dose microM <=133, time 16.0 hrs. The essentials: (§2)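 Microbial strains from ATCC or NRRL, tested in triplicate with a top concentration of 133 μM. Positive controls were kanamycin and ampicillin (S. aureus, M. luteus, S. enterica, E. coli) and amphotericin B (S. cerevisiae).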

For data set [6], the system named is A549. The data set can be described thus: Cytotoxicity against human A549 cells assessed as reduction in cell viability at 80 uM after 72 hrs by resazurin dye based fluorescence analysis. The class given is functional. The procedure, abridged: as §1
Data set [7] deals with Micrococcus luteus. Description: Antibacterial activity against Micrococcus luteus NRRL B-287 at <= 133 uM incubated for 16 hrs. The class given is functional, organism-based. The settings on record: dose microM <=133, time 16.0 hrs. The procedure, abridged: as §2
Data set [8] has as its system Staphylococcus aureus. The data set can be described thus: Antibacterial activity against Staphylococcus aureus ATCC 6538 at <= 133 uM incubated for 16 hrs. It is filed as functional, organism-based. The settings on record: dose microM <=133, time 16.0 hrs. The essentials:
as §2

Data set [9] deals with Escherichia coli. The data set can be described thus: Antibacterial activity against Escherichia coli NRRL B-3708 at <= 133 uM incubated for 16 hrs. It is filed as functional, organism-based. The settings on record: dose microM <=133, time 16.0 hrs. The procedure, abridged: as §2
For data set [10], the system named is Bacillus spizizenii. Description: Antibacterial activity against Bacillus subtilis ATCC 6633 at <= 133 uM incubated for 16 hrs. The class given is functional, organism-based. To be noted: dose microM <=133, time 16.0 hrs. The procedure, abridged: as §2
Data set [11] deals with PC-3. Description: Cytotoxicity against human PC3 cells assessed as reduction in cell viability at 80 uM after 72 hrs by resazurin dye based fluorescence analysis. The class given is functional. The procedure, abridged:
as §1

The test system of data set [12] is Salmonella enterica. The data set can be described thus: Antibacterial activity against Salmonella enterica ATCC 10708 at <= 133 uM incubated for 16 hrs. The class given is functional, organism-based. The settings on record: dose microM <=133, time 16.0 hrs. The essentials:
as §2

Data set [13] relates to Saccharomyces cerevisiae. Description: Antifungal activity against Saccharomyces cerevisiae ATCC 204508 at <= 133 uM after 16 hrs. The class given is functional, organism-based. The settings on record: dose microM <=133, time 16.0 hrs. The procedure, abridged: as §2

Chain of Eukaryotic translation initiation factor 4E-binding protein 1 (Homo sapiens) (Q13541 whole entry): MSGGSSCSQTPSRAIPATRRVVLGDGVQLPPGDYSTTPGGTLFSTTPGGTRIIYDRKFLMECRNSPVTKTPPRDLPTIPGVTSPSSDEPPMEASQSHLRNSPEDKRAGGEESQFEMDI

Turning to `C[C@@H]1O[C@@H](O[C@H]2[C@H](O)C[C@H](c3ccc4c(c3O)C(=O)C3=C(C4=O)[C@@]4(O)C(=O)C[C@](C)(O[C@H]5CC[C@H](O[C@H]6C=CC(=O)[C@H](C)O6)[C@H](C)O5)C[C@@]4(O)C=C3)O[C@@H]2C)C=CC1=O` [SAQUAYAMYCINS A], the Activity entry in data set [1] is listed as “Toxic”. Further, the IC50 in data set [2] and in [3] was below 500 nM in each case. Also, the inhibition result in data set [4] was “Active”.
Turning to `C/C(=C/c1c(O)cc2c(c1O)C(=O)c1cccc(O)c1C2=O)CC(=O)O`, the result in [5], in data set [6], in data set [7], in data set [8], in data set [9] and in [10] was inactive. In addition, the outcome in data set [11], in data set [12] and in data set [13] was inactive.

These data come from ChEMBL document CHEMBL4811313, “Himalaquinones A-G, Angucyclinone-Derived Metabolites Produced by the Himalayan Isolate Streptomyces sp. PU-MM59” (J Nat Prod, 2021).
